The results in this text go back to ChEMBL document CHEMBL1147582, “Approaches towards the stabilization of hemiaminal function at ornithine unit of mulundocandin” (2004).

Holding throughout (type): functional
The test system of assay [1] is Candida albicans. Description: Antifungal activity against Candida albicans at a concentration of 1 mg/mL in MeOH. A digest of the protocol:
(§1)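 Standard agar-well diffusion on Sabouraud agar bioassay plates, seeded with C. albicans strain IV or A. fumigatus strain AF-1. Read-out is the inhibition zone produced around the well. Zone appearance is scored as hazy, very hazy, hazy diffused or very hazy diffused, and judged against the zone of the parent mulundocandin.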

The subject of assay [2] is Aspergillus fumigatus. Description: Antifungal activity against Aspergillus fumigatus at a concentration of 5 mg/mL in MeOH; Zone: hazy diffused. A digest of the protocol:
as §1

Assay [3] relates to Aspergillus fumigatus. Description: Antifungal activity against Aspergillus fumigatus at a concentration of 2 mg/mL in MeOH; Zone: very hazy. The essentials: as §1
Assay [4] deals with Candida albicans. Description: Antifungal activity against Candida albicans at a concentration of 5 mg/mL in MeOH. A digest of the protocol: as §1
Assay [5] deals with Aspergillus fumigatus. Description: Antifungal activity against Aspergillus fumigatus at a concentration of 2 mg/mL in MeOH; Zone: hazy diffused. A digest of the protocol: as §1
For assay [6], the system named is Candida albicans. Description: Antifungal activity against Candida albicans at an intraperitoneal dose of 20 mg/kg twice a day for 6 days in mice. A digest of the protocol: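 Swiss mice were infected with C. albicans and treated intraperitoneally at 20 mg/kg ×6, b.i.d. Kidneys were homogenized and the approximate CFU per gm kidney was counted. Comparator groups were the parent compound, fluconazole and untreated infected controls.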

Assay [7] relates to Aspergillus fumigatus. Description: Antifungal activity against Aspergillus fumigatus at a concentration of 2 mg/mL in MeOH; Zone: very hazy diffused. A digest of the protocol: as §1
Assay [8] concerns Candida albicans. Description: Antifungal activity against Candida albicans at an intraperitoneal dose of 20 mg/kg twice a day for 6 days in mice in experiment 2. A digest of the protocol: (§2)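 Swiss mice infected with C. albicans; compounds given intraperitoneally at 20 mg/kg, ×6, b.i.d. Kidneys homogenized and colony-forming units counted per gram of kidney (approximate). Untreated infected control group included; fluconazole at the same dose used as standard.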

Assay [9] deals with Candida albicans. Description: Antifungal activity against Candida albicans at an intraperitoneal dose of 20 mg/kg twice a day for 6 days in mice in experiment 1. The essentials:
as §2

Assay [10] has as its system Aspergillus fumigatus. Description: Antifungal activity against Aspergillus fumigatus at a concentration of 1.1 mg/mL in MeOH; Zone: hazy diffused. A digest of the protocol:
as §1

For assay [11], the system named is Candida albicans. Description: Antifungal activity against Candida albicans at a concentration of 0.1 mg/mL in MeOH. A digest of the protocol:
as §1

Assay [12] concerns Candida albicans. Description: Antifungal activity against Candida albicans at a concentration of 1.1 mg/mL in MeOH. A digest of the protocol:
as §1

Assay [13] has as its system Aspergillus fumigatus. Description: Antifungal activity against Aspergillus fumigatus at a concentration of 1 mg/mL in MeOH; Zone: hazy. A digest of the protocol:
as §1

Assay [14] relates to Candida albicans. Description: Antifungal activity against Candida albicans at a concentration of 1 mg/mL in MeOH; Zone: hazy. The essentials: as §1
In assay [15] the test system is Aspergillus fumigatus. Description: Antifungal activity against Aspergillus fumigatus at a concentration of 2 mg/mL in MeOH; Zone: hazy. The essentials:
as §1

Assay [16] has as its system Aspergillus fumigatus. Description: Antifungal activity against Aspergillus fumigatus at a concentration of 5 mg/mL in MeOH; Zone: hazy. A digest of the protocol:
as §1

Assay [17] relates to Aspergillus fumigatus. Description: Antifungal activity against Aspergillus fumigatus at a concentration of 5 mg/mL in MeOH; Zone: very hazy diffused. A digest of the protocol: as §1
Assay [18] deals with Candida albicans. Description: Antifungal activity against Candida albicans at a concentration of 2 mg/mL in MeOH; Zone: hazy. A digest of the protocol: as §1
Assay [19] relates to Aspergillus fumigatus. Description: Antifungal activity against Aspergillus fumigatus at a concentration of 2 mg/mL in MeOH; Zone: diffused. The essentials:
as §1

Each structure is given as a SMILES string.

For the molecule `CCC(C)CCCCCCCCCCC(=O)N[C@@H]1C[C@@H](O)C(S(=O)(=O)CC(=O)OC)NC(=O)[C@@H]2[C@@H](O)[C@@H](C)CN2C(=O)C(CO)NC(=O)C([C@@H](O)[C@H](O)c2ccc(O)cc2)NC(=O)[C@@H]2C[C@@H](O)CN2C(=O)C(C(C)O)NC1=O` (some centres undefined), the Zone size with Candida albicans [1] came out at 20 mm; with Aspergillus fumigatus [2] it was 29 mm; in the assay with Aspergillus fumigatus [3], 24 mm; in the assay on Candida albicans [4], 26 mm.
Take `CCC(C)CCCCCCCCCCC(=O)N[C@@H]1C[C@@H](O)C(O)NC(=O)[C@@H]2[C@@H](O)[C@@H](C)CN2C(=O)[C@H](CO)NC(=O)[C@H]([C@@H](O)Cc2ccc(O)cc2)NC(=O)[C@@H]2C[C@@H](O)CN2C(=O)[C@H]([C@@H](C)O)NC1=O` (some centres undefined): the Zone size in the assay with Candida albicans [1] and in the assay with Aspergillus fumigatus [5] was 30 mm in each case. Moreover, in the assay on Candida albicans [6], the “Approximate colony formation unit” value is 180000000 (g kidney)-1.
For the molecule `CCC(C)CCCCCCCCCCC(=O)N[C@@H]1C[C@@H](O)CNC(=O)[C@@H]2[C@@H](O)[C@@H](C)CN2C(=O)[C@H](CO)NC(=O)[C@H]([C@@H](O)C(O)c2ccc(O)cc2)NC(=O)[C@@H]2C[C@@H](O)CN2C(=O)[C@H]([C@@H](C)O)NC1=O` (some centres undefined), the Zone size is 25 mm in the assay with Candida albicans [1], 23 mm with Aspergillus fumigatus [5], 25 mm in the assay with Aspergillus fumigatus [2] and 29 mm with Candida albicans [4].
Regarding `CCC(C)CCCCCCCCCCC(=O)N[C@@H]1C[C@@H](O)[C@H](O)NC(=O)[C@@H]2[C@@H](O)[C@@H](C)CN2C(=O)[C@H](CO)NC(=O)[C@H]([C@@H](O)[C@H](O)c2ccc(O)cc2)NC(=O)[C@@H]2C[C@@H](O)CN2C(=O)[C@H]([C@@H](C)O)NC1=O` (some centres undefined), the Zone size is 35 mm in the assay on Aspergillus fumigatus [7], 29 mm in the assay on Aspergillus fumigatus [10], 24 mm in the assay on Candida albicans [11] and 29 mm with Candida albicans [12]. The “Approximate colony formation unit” value is listed as 12500000 (g kidney)-1 in the assay on Candida albicans [8] and 150000000 (g kidney)-1 in the assay with Candida albicans [9].
Consider `CCC(C)CCCCCCCCCCC(=O)N[C@@H]1C[C@@H](O)CNC(=O)[C@@H]2[C@@H](O)[C@@H](C)CN2C(=O)[C@H](CO)NC(=O)[C@H]([C@@H](O)Cc2ccc(O)cc2)NC(=O)[C@@H]2C[C@@H](O)CN2C(=O)[C@H]([C@@H](C)O)NC1=O` (some centres undefined), for which the Zone size in the assay on Aspergillus fumigatus [13] was 25 mm; with Aspergillus fumigatus [5], 30 mm; in the assay with Aspergillus fumigatus [2], 35 mm; in the assay on Candida albicans [4] it was 38 mm; in the assay on Candida albicans [14], 24 mm. Also, the “Approximate colony formation unit” value in the assay with Candida albicans [6] is recorded as 7700000 (g kidney)-1.
For `CCC(C)CCCCCCCCCCC(=O)N[C@@H]1C[C@H](O)C(C#N)NC(=O)[C@@H]2[C@@H](O)[C@@H](C)CN2C(=O)[C@H](CO)NC(=O)[C@H]([C@@H](O)[C@H](O)c2ccc(O)cc2)NC(=O)[C@@H]2C[C@@H](O)CN2C(=O)[C@H]([C@@H](C)O)NC1=O` (some centres undefined), the Zone size in the assay on Candida albicans [1] was 19 mm; in the assay with Aspergillus fumigatus [5], 20 mm; in the assay on Aspergillus fumigatus [2], 27 mm; with Candida albicans [4] it was 25 mm.
In the case of `CCC(C)CCCCCCCCCCC(=O)N[C@@H]1C[C@@H](O)[C@H](OCc2ccccc2)NC(=O)[C@@H]2[C@@H](O)[C@@H](C)CN2C(=O)C(CO)NC(=O)C([C@@H](O)Cc2ccc(O)cc2)NC(=O)[C@@H]2C[C@@H](O)CN2C(=O)C(C(C)O)NC1=O` (some centres undefined), the Zone size stood at 15 mm with Aspergillus fumigatus [5], 18 mm in the assay with Aspergillus fumigatus [2] and 17 mm with Candida albicans [4].
As to `CCC(C)CCCCCCCCCCC(=O)N[C@@H]1C[C@@H](O)C(OCc2ccccc2)NC(=O)[C@@H]2[C@@H](O)[C@@H](C)CN2C(=O)C(CO)NC(=O)C([C@@H](O)[C@H](O)c2ccc(O)cc2)NC(=O)[C@@H]2C[C@@H](O)CN2C(=O)C(C(C)O)NC1=O` (some centres undefined), the Zone size with Aspergillus fumigatus [15] stood at 24 mm; in the assay on Candida albicans [4], 16 mm; in the assay on Aspergillus fumigatus [16], 26 mm.
On to `CCC(C)CCCCCCCCCCC(=O)N[C@@H]1C[C@@H](O)C(c2ccc(OC)c(OC)c2)NC(=O)[C@@H]2[C@@H](O)[C@@H](C)CN2C(=O)C(CO)NC(=O)C([C@@H](O)[C@H](O)c2ccc(O)cc2)NC(=O)[C@@H]2C[C@@H](O)CN2C(=O)C(C(C)O)NC1=O` (some centres undefined), for which the Zone size in the assay on Candida albicans [1] was determined as 24 mm; in the assay with Aspergillus fumigatus [5], 30 mm; in the assay on Aspergillus fumigatus [2], 32 mm; with Candida albicans [4] it was 29 mm.
On to `CCC(C)CCCCCCCCCCC(=O)N[C@@H]1C[C@@H](O)C(OC)NC(=O)[C@@H]2[C@@H](O)[C@@H](C)CN2C(=O)C(CO)NC(=O)C([C@@H](O)[C@H](O)c2ccc(O)cc2)NC(=O)[C@@H]2C[C@@H](O)CN2C(=O)C(C(C)O)NC1=O` (some centres undefined), for which the Zone size in the assay with Aspergillus fumigatus [17] was 35 mm; with Candida albicans [1], 25 mm; in the assay on Candida albicans [18], 26 mm; in the assay on Aspergillus fumigatus [15], 24 mm; in the assay on Aspergillus fumigatus [19], 37 mm; in the assay on Candida albicans [4], 27 mm.
Turning to `CCC(C)CCCCCCCCCCC(=O)N[C@@H]1C[C@@H](O)C(CN)NC(=O)[C@@H]2[C@@H](O)[C@@H](C)CN2C(=O)C(CO)NC(=O)C([C@@H](O)[C@H](O)c2ccc(O)cc2)NC(=O)[C@@H]2C[C@@H](O)CN2C(=O)C(C(C)O)NC1=O` (some centres undefined), the Zone size in the assay on Candida albicans [1] was 22 mm; with Aspergillus fumigatus [5], 23 mm; in the assay with Aspergillus fumigatus [2], 25 mm; with Candida albicans [4] it was 25 mm.
For `OC(Cn1cncn1)(Cn1cncn1)c1ccc(F)cc1F` [FLUCONAZOLE], the “Approximate colony formation unit” value in the assay on Candida albicans [8] was 10000 (g kidney)-1; in the assay with Candida albicans [9], 380000 (g kidney)-1.
